ChEMBL document CHEMBL1275598, “In vitro activity of ceftaroline against community-associated methicillin-resistant, vancomycin-intermediate, vancomycin-resistant, and daptomycin-nonsusceptible Staphylococcus aureus isolates” (2010)

What was measured:
Staphylococcus aureus [1] = experiment: Antimicrobial activity against vancomycin resistant Staphylococcus aureus VRS-2 expressing SCCmec type 2 element by microdilution method in presence of 50 mg/L calcium
Staphylococcus aureus [2] = experiment: Antimicrobial activity against vancomycin resistant Staphylococcus aureus VRS-3 expressing SCCmec type 4 element by microdilution method in presence of 50 mg/L calcium
Staphylococcus aureus [3] = experiment: Antimicrobial activity against vancomycin resistant Staphylococcus aureus VRS-4 expressing SCCmec type 4 element by microdilution method in presence of 50 mg/L calcium
Staphylococcus aureus [4] = experiment: Antimicrobial activity against vancomycin resistant Staphylococcus aureus VRS-6 expressing SCCmec type 2 element by microdilution method in presence of 50 mg/L calcium; type: functional
Method in brief: (§1)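 Broth microdilution per CLSI in cation-adjusted Mueller-Hinton broth supplemented with calcium to 50 mg/liter final. Antibiotic powders were reconstituted per CLSI. The MIC was read visually as the lowest drug concentration with no visible growth. S. aureus ATCC 29213 and E. faecalis ATCC 29212 served as control strains.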

Staphylococcus aureus [5] = experiment: Antimicrobial activity against vancomycin resistant Staphylococcus aureus VRS-9 expressing SCCmec type 2 element by microdilution method in presence of 50 mg/L calcium
Staphylococcus aureus [6] = experiment: Antimicrobial activity against vancomycin resistant Staphylococcus aureus VRS-10 expressing SCCmec type 2 element by microdilution method in presence of 50 mg/L calcium
Staphylococcus aureus [7] = experiment: Antimicrobial activity against community-acquired methicillin-resistant Staphylococcus aureus by microdilution method in presence of 50 mg/L calcium; type: functional
Method in brief: (§2)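 Daptomycin MIC by CLSI broth microdilution in cation-adjusted Mueller-Hinton broth, supplemented with calcium to a final 50 mg/liter. Read visually as the lowest concentration with no visible growth. ATCC 29213 and E. faecalis ATCC 29212 served as controls. CA-MRSA and DNSSA isolates came from patients at the study hospital; VISA isolates came from NARSA.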

Staphylococcus aureus [8] = experiment: Antimicrobial activity against community-acquired methicillin-resistant Staphylococcus aureus assessed as susceptible isolates by microdilution method in presence of 50 mg/L calcium; type: functional
Method in brief: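 Daptomycin MICs by CLSI broth microdilution in cation-adjusted Mueller-Hinton broth with calcium added to a final 50 mg/liter, read visually. Percentage susceptible among 92 CA-MRSA isolates assigned by CLSI breakpoints.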

Staphylococcus aureus [9] = experiment: Bactericidal activity against vancomycin-resistant Staphylococcus aureus assessed as antibiotic concentration that reduced the number of viable cells by =>99.9% by colony count method in presence of 50 mg/L calcium; type: functional
Method in brief: (§3)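 MBC per CLSI following microdilution in cation-adjusted Mueller-Hinton broth with calcium added to 50 mg/liter final. Defined as the concentration giving ≥99.9% reduction in viable cells, judged from colony counts of the growth control well against Pearson rejection-value tables.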

Staphylococcus aureus [10] = experiment: Bactericidal activity against community-acquired methicillin-resistant Staphylococcus aureus assessed as antibiotic concentration that reduced the number of viable cells by =>99.9% by colony count method in presence of 50 mg/L calcium; type: functional; method in brief: as §3
Staphylococcus aureus [11] = experiment: Antimicrobial activity against vancomycin-intermediate Staphylococcus aureus by microdilution method in presence of 50 mg/L calcium; type: functional
Method in brief: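 Daptomycin MIC by CLSI broth microdilution in cation-adjusted Mueller-Hinton broth supplemented with calcium to a final 50 mg/liter. The endpoint is the lowest concentration with no visible growth, read visually. S. aureus ATCC 29213 and E. faecalis ATCC 29212 were used as control strains.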

Staphylococcus aureus [12] = experiment: Antimicrobial activity against vancomycin-intermediate Staphylococcus aureus assessed as susceptible isolates by microdilution method in presence of 50 mg/L calcium; type: functional
Method in brief: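 Broth microdilution MIC per CLSI in cation-adjusted Mueller-Hinton broth, with calcium added to a final 50 mg/liter for daptomycin testing. MIC is the lowest drug concentration with no visible growth, read by eye. Percent susceptible was assigned from CLSI breakpoints. S. aureus ATCC 29213 and E. faecalis ATCC 29212 served as control strains.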

Staphylococcus aureus [13] = experiment: Antimicrobial activity against vancomycin-resistant Staphylococcus aureus assessed as susceptible isolates by microdilution method in presence of 50 mg/L calcium; type: functional; method in brief: as §1
Staphylococcus aureus [14] = experiment: Antimicrobial activity against daptomycin-nonsusceptible Staphylococcus aureus by microdilution method in presence of 50 mg/L calcium; type: functional; method in brief: as §2
Staphylococcus aureus [15] = experiment: Antimicrobial activity against vancomycin-resistant Staphylococcus aureus by microdilution method in presence of 50 mg/L calcium; type: functional; method in brief: as §1
Staphylococcus aureus [16] = experiment: Antimicrobial activity against vancomycin intermediate Staphylococcus aureus NRS-4 expressing SCCmec type 2 element by microdilution method in presence of 50 mg/L calcium; type: functional; method in brief: as §2
Staphylococcus aureus [17] = experiment: Antimicrobial activity against vancomycin intermediate Staphylococcus aureus NRS-17 expressing SCCmec type 2 element by microdilution method in presence of 50 mg/L calcium; type: functional; method in brief: as §2
Staphylococcus aureus [18] = experiment: Antimicrobial activity against vancomycin intermediate Staphylococcus aureus NRS-18 expressing SCCmec type 2 element by microdilution method in presence of 50 mg/L calcium; type: functional; method in brief: as §2
Staphylococcus aureus [19] = experiment: Antimicrobial activity against vancomycin intermediate Staphylococcus aureus NRS-19 expressing SCCmec type 2 element by microdilution method in presence of 50 mg/L calcium; type: functional; method in brief: as §2
Staphylococcus aureus [20] = experiment: Antimicrobial activity against vancomycin intermediate Staphylococcus aureus NRS-22 expressing SCCmec type 2 element by microdilution method in presence of 50 mg/L calcium; type: functional; method in brief: as §2
Staphylococcus aureus [21] = experiment: Antimicrobial activity against vancomycin intermediate Staphylococcus aureus NRS-24 expressing SCCmec type 2 element by microdilution method in presence of 50 mg/L calcium; type: functional; method in brief: as §2
Staphylococcus aureus [22] = experiment: Antimicrobial activity against vancomycin intermediate Staphylococcus aureus NRS-26 expressing SCCmec type 2 element by microdilution method in presence of 50 mg/L calcium; type: functional; method in brief: as §2
Staphylococcus aureus [23] = experiment: Antimicrobial activity against vancomycin intermediate Staphylococcus aureus NRS-27 expressing SCCmec type 2 element by microdilution method in presence of 50 mg/L calcium; type: functional; method in brief: as §2
Staphylococcus aureus [24] = experiment: Antimicrobial activity against vancomycin intermediate Staphylococcus aureus NRS-51 expressing SCCmec type 2 element by microdilution method in presence of 50 mg/L calcium; type: functional; method in brief: as §2
Staphylococcus aureus [25] = experiment: Antimicrobial activity against vancomycin intermediate Staphylococcus aureus NRS-68 expressing SCCmec type 2 element by microdilution method in presence of 50 mg/L calcium; type: functional; method in brief: as §2
Staphylococcus aureus [26] = experiment: Antimicrobial activity against vancomycin intermediate Staphylococcus aureus NRS-74 expressing SCCmec type 2 element by microdilution method in presence of 50 mg/L calcium; type: functional; method in brief: as §1
Staphylococcus aureus [27] = experiment: Antimicrobial activity against vancomycin intermediate Staphylococcus aureus NRS-76 expressing SCCmec type 2 element by microdilution method in presence of 50 mg/L calcium; type: functional; method in brief: as §1
Staphylococcus aureus [28] = experiment: Antimicrobial activity against vancomycin intermediate Staphylococcus aureus NRS-118 expressing SCCmec type 1 element by microdilution method in presence of 50 mg/L calcium; type: functional; method in brief: as §2
Staphylococcus aureus [29] = experiment: Antimicrobial activity against vancomycin intermediate Staphylococcus aureus NRS-126 expressing SCCmec type 2 element by microdilution method in presence of 50 mg/L calcium; type: functional; method in brief: as §2
Staphylococcus aureus [30] = experiment: Antimicrobial activity against vancomycin intermediate Staphylococcus aureus NRS-402 expressing SCCmec type 2 element by microdilution method in presence of 50 mg/L calcium; type: functional; method in brief: as §2

`CCCCCCCCCC(=O)N[C@@H](Cc1c[nH]c2ccccc12)C(=O)N[C@H](CC(N)=O)C(=O)N[C@@H](CC(=O)O)C(=O)N[C@@H]1C(=O)NCC(=O)N[C@@H](CCCN)C(=O)N[C@@H](CC(=O)O)C(=O)N[C@H](C)C(=O)N[C@@H](CC(=O)O)C(=O)NCC(=O)N[C@H](CO)C(=O)N[C@@H]([C@H](C)CC(=O)O)C(=O)N[C@@H](CC(=O)c2ccccc2N)C(=O)O[C@@H]1C` gave an MIC (Staphylococcus aureus [1]) of 0.5 µg/mL, an MIC (Staphylococcus aureus [2]) of 0.5 µg/mL and an MIC (Staphylococcus aureus [3]) of 0.5 µg/mL. It also gave an MIC (Staphylococcus aureus [4]) of 1 µg/mL, an MIC (Staphylococcus aureus [5]) of 0.5 µg/mL and an MIC (Staphylococcus aureus [6]) of 0.5 µg/mL. The MIC50 (Staphylococcus aureus [7]) was 0.5 µg/mL, the MIC90 (Staphylococcus aureus [7]) was 1 µg/mL and the Activity (Staphylococcus aureus [8]) was 100%. For the same compound, the MBC50 (Staphylococcus aureus [9]) was 1 µg/mL, the MBC90 (Staphylococcus aureus [9]) was 1 µg/mL and the MBC (Staphylococcus aureus [9]; Staphylococcus aureus) was 0.5 µg/mL. It also gave an MBC50 (Staphylococcus aureus [10]) of 0.5 µg/mL, an MBC90 (Staphylococcus aureus [10]) of 1 µg/mL and an MBC (Staphylococcus aureus [10]; Staphylococcus aureus) of 0.25 µg/mL. For the same compound, the MIC50 (Staphylococcus aureus [11]) was 2 µg/mL, the MIC90 (Staphylococcus aureus [11]) was 4 µg/mL and the Activity (Staphylococcus aureus [12]) was 35%. The Activity (Staphylococcus aureus [13]) was 100%, the MIC (Staphylococcus aureus [14]) was 4 µg/mL and the MIC50 (Staphylococcus aureus [14]) was 4 µg/mL. The MIC (Staphylococcus aureus [15]) was 0.5 µg/mL, the MIC50 (Staphylococcus aureus [15]) was 0.5 µg/mL and the MIC90 (Staphylococcus aureus [15]) was 1 µg/mL. The MIC (Staphylococcus aureus [16]) was 1 µg/mL, the MIC (Staphylococcus aureus [17]) was 4 µg/mL and the MIC (Staphylococcus aureus [18]) was 1 µg/mL. The MIC (Staphylococcus aureus [19]) was 2 µg/mL, the MIC (Staphylococcus aureus [20]) was 2 µg/mL and the MIC (Staphylococcus aureus [21]) was 2 µg/mL. It also gave an MIC (Staphylococcus aureus [22]) of 4 µg/mL, an MIC (Staphylococcus aureus [23]) of 1 µg/mL and an MIC (Staphylococcus aureus [24]) of 1 µg/mL. For the same compound, the MIC (Staphylococcus aureus [25]) was 1 µg/mL, the MIC (Staphylococcus aureus [26]) was 4 µg/mL and the MIC (Staphylococcus aureus [27]) was 2 µg/mL. It also gave an MIC (Staphylococcus aureus [28]) of 4 µg/mL, an MIC (Staphylococcus aureus [29]) of 2 µg/mL and an MIC (Staphylococcus aureus [30]) of 8 µg/mL.
